# Measured values taken from ChEMBL document CHEMBL4219255, “Targeting Transient Receptor Potential Vanilloid 1 (TRPV1) Channel Softly: The Discovery of Passerini Adducts as a Topical Treatment for Inflammatory Skin Disorders” (J Med Chem, 2018).
# Key:
# [1] = Drug metabolism in human fibroblast cells assessed as residual substrate levels at 50 uM up to 120 mins by HPLC-UV analysis; format: ADME, cell-based; conditions: read-out: Stability
# Cocaine esterase (CE2) [2] = target: T1, Cocaine esterase (CE2) (Homo sapiens, UniProt O00748); assay: Drug metabolism assessed as recombinant human CE2-mediated compound hydrolysis by measuring compound half life at 50 uM up to 30 mins by LC-UV analysis; format: ADME
# T1 sequence (O00748 whole entry): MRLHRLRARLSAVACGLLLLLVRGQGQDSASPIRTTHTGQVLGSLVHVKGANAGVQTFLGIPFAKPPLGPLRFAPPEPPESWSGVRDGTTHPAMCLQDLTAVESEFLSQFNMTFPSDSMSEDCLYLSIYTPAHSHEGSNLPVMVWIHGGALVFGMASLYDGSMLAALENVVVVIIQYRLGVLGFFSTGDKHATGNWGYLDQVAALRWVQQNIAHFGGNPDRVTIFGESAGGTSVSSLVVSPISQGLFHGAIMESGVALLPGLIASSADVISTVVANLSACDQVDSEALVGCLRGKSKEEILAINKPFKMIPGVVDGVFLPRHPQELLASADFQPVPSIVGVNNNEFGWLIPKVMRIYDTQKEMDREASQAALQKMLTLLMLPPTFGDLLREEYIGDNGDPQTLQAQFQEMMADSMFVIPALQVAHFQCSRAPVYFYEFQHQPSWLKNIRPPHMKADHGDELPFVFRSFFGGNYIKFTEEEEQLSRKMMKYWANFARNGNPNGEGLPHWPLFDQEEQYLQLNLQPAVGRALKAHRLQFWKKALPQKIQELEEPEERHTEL
# Method in brief: (§1)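 Recombinant human carboxylesterase isoforms 1 and 2 were each incubated with the test ester. Hydrolysis was followed by HPLC-UV, tracking the disappearance of the substrate over incubation time relative to the initial amount. Chromatograms were also checked for peaks of the expected hydrolysis metabolites.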
# Cocaine esterase [3] = target: T2, Cocaine esterase (Homo sapiens, UniProt O00748); assay: Drug metabolism assessed as recombinant human CE2-mediated compound hydrolysis by measuring rate constant at 50 uM up to 30 mins by LC-UV analysis; format: ADME; conditions: 0.5 h; method in brief: as §1
# T2 sequence (O00748 whole entry): T1 sequence (O00748 whole entry)
# [4] = Drug metabolism in human liver cytosol assessed as glucuronide metabolite formation at 50 uM in presence of UDPGA after 60 mins by LC-ESI-MS analysis; format: ADME, subcellular; conditions: 1 h
# [5] = Drug metabolism in human keratinocytes assessed as residual substrate levels at 50 uM up to 120 mins by HPLC-UV analysis; format: ADME, cell-based, Keratinocyte; conditions: read-out: Stability
# [6] = Drug metabolism in human liver microsomes assessed as glucuronide metabolite formation at 50 uM in presence of UDPGA after 60 mins by LC-ESI-MS analysis; format: ADME, microsome; conditions: 1 h
# [7] = Drug metabolism in human liver microsomes assessed as sulfate conjugate formation at 50 uM in presence of UDPGA after 60 mins by LC-ESI-MS analysis; format: ADME, microsome; conditions: 1 h
# [8] = Drug metabolism in human plasma assessed as residual substrate levels at 100 uM up to 20 mins by HPLC-UV analysis; format: ADME, cell-free; conditions: read-out: Stability
# [9] = Drug metabolism in human liver cytosol assessed as sulfate conjugate formation at 50 uM in presence of UDPGA after 60 mins by LC-ESI-MS analysis; format: ADME, subcellular; conditions: 1 h
# [10] = Drug metabolism in human HaCaT cells assessed as residual substrate levels at 25 uM up to 240 mins by HPLC-UV analysis; format: ADME, cell-based; conditions: read-out: Stability
# [11] = target: T3, Transient receptor potential cation channel subfamily V member 1 (Homo sapiens, UniProt Q8NER1); assay: Agonist activity at TRPV1 (unknown origin) expressed in human SH-SY5Y cells assessed as increase in calcium influx at 1 uM after 25 mins by Fluo-4 NW dye-based fluorescence assay relative to capsaicin
# Liver carboxylesterase 1 [12] = target: T4, Liver carboxylesterase 1 (Homo sapiens, UniProt P23141); assay: Drug metabolism assessed as recombinant human CE1-mediated compound hydrolysis by measuring rate constant at 50 uM up to 30 mins by LC-UV analysis; format: ADME; conditions: 0.5 h; method in brief: as §1
# T4 sequence (P23141 whole entry): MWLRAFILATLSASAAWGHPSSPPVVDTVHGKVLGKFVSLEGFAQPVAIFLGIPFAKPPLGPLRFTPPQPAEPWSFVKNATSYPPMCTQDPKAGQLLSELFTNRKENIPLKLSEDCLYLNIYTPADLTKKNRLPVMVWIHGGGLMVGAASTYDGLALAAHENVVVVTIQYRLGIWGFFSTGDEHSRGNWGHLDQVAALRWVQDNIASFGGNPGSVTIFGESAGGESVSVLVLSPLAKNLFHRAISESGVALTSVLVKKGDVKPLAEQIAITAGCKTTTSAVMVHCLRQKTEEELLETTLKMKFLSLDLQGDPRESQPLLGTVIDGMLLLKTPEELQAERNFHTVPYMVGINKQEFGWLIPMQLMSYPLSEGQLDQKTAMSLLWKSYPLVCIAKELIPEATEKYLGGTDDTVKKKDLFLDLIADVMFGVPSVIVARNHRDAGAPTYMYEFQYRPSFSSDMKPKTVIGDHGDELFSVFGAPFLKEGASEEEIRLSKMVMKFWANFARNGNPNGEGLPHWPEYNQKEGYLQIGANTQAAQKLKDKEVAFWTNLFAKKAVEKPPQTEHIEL
# [13] = target: T5, Liver carboxylesterase 1 (CE1) (Homo sapiens, UniProt P23141); assay: Drug metabolism assessed as recombinant human CE1-mediated compound hydrolysis by measuring compound half life at 50 uM up to 30 mins by LC-UV analysis; format: ADME; method in brief: as §1
# T5 sequence (P23141 whole entry): T4 sequence (P23141 whole entry)
# [14] = Drug metabolism in human liver S9 fraction assessed as residual substrate levels at 50 uM up to 60 mins by HPLC-UV analysis; format: ADME, subcellular; conditions: read-out: Stability
# [15] = target: T3, Transient receptor potential cation channel subfamily V member 1; assay: Agonist activity at TRPV1 (unknown origin) expressed in human SH-SY5Y cells assessed as increase in calcium influx after 25 mins by Fluo-4 NW dye-based fluorescence assay; format: cell-based
# Mus musculus = assay: Toxicity in C57BL/6 mouse assessed as change in body temperature at 3 mg/kg, iv after 120 mins; format: organism-based; conditions: in vivo, 2 h
# Cocaine esterase [16] = target: T2, Cocaine esterase; assay: Drug metabolism assessed as recombinant human CE2-mediated compound hydrolysis by measuring rate constant at 50 uM up to 60 mins by LC-UV analysis; format: ADME; conditions: 1 h
# Liver carboxylesterase 1 [17] = target: T4, Liver carboxylesterase 1; assay: Drug metabolism assessed as recombinant human CE1-mediated compound hydrolysis by measuring rate constant at 50 uM up to 60 mins by LC-UV analysis; format: ADME; conditions: 1 h
# [18] = target: T5, Liver carboxylesterase 1 (CE1); assay: Drug metabolism assessed as recombinant human CE1-mediated compound hydrolysis by measuring compound intrinsic clearance at 50 uM up to 60 mins by LC-UV analysis; format: ADME
# [19] = target: T5, Liver carboxylesterase 1 (CE1); assay: Drug metabolism assessed as recombinant human CE1-mediated compound hydrolysis by measuring compound half life at 50 uM up to 60 mins by LC-UV analysis; format: ADME
# [20] = target: T3, Transient receptor potential cation channel subfamily V member 1; assay: Antagonist activity at TRPV1 (unknown origin) expressed in human SH-SY5Y cells assessed as inhibition of capsaicin-induced calcium influx at 1 uM after 25 mins by Fluo-4 NW dye-based fluorescence assay relative to capsaicin; format: cell-based
# [21] = target: T3, Transient receptor potential cation channel subfamily V member 1; assay: Antagonist activity at TRPV1 (unknown origin) expressed in human SH-SY5Y cells assessed as inhibition of capsaicin-induced calcium increase after 25 mins by Fluo-4 NW dye-based fluorescence assay; format: cell-based
# Cocaine esterase (CE2) [22] = target: T1, Cocaine esterase (CE2); assay: Drug metabolism assessed as recombinant human CE2-mediated compound hydrolysis by measuring compound half life at 50 uM up to 60 mins by LC-UV analysis; format: ADME
# T3 sequence (Q8NER1 whole entry): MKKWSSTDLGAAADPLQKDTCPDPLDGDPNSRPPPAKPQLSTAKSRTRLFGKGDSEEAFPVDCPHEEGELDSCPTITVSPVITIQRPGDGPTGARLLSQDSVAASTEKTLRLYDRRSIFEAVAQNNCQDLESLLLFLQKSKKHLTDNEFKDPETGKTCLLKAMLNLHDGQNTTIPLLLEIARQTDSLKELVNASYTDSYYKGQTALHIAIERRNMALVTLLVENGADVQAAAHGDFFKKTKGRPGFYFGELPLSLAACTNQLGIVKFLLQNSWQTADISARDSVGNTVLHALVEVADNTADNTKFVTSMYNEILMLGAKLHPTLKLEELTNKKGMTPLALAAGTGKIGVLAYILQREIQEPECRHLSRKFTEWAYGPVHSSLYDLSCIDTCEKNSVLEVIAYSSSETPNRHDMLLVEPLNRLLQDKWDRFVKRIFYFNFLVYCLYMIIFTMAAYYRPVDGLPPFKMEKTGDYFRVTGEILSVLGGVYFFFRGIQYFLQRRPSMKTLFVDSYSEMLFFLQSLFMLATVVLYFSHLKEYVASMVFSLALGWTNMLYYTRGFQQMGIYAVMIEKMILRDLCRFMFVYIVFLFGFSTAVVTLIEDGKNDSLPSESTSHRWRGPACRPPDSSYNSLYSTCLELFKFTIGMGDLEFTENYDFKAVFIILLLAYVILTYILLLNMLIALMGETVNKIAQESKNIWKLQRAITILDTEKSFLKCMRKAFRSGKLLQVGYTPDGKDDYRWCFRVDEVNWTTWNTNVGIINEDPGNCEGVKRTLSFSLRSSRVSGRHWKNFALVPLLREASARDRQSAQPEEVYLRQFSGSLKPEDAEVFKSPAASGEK
"remaining at 2 h, 50 µM [1] [%]",Drug metabolism [4],"remaining at 2 h, 50 µM [5] [%]",Drug metabolism [6],Drug metabolism [7],"remaining at 20 min, 100 µM [8] [%]",Drug metabolism [9],"remaining at 4 h, 25 µM [10] [%]","remaining at 1 h, 50 µM [14] [%]",K (Cocaine esterase [16]) [min⁻¹],K (Liver carboxylesterase 1 [17]) [min⁻¹],microsomal CLint at 50 µM [18] [µL/min/mg],half-life at 50 µM [19] [min],half-life at 50 µM (Cocaine esterase (CE2) [22]) [min],SMILES,Activity [11] [%],EC50 [15] [nM],further results
,,,,,,,,,,,,,,CC(C)(C)c1ccc(NC(=O)N2CCN(c3ncccc3Cl)CC2)cc1,,,Activity (Mus musculus): Toxic
100,Metabolite_Notdetected,104,Metabolite_Notdetected,Metabolite_Notdetected,100,Metabolite_Notdetected,99.5,50.1,0.0877,0.0129,13,53.8,7.9,COc1cc(CNC(=O)COC(=O)/C=C(\C)CCC=C(C)C)c(I)cc1O,,,inhibition [20]: 90.1%; IC50 [21]: 90 nM
59.6,Metabolite_Notdetected,70.2,Metabolite_Notdetected,Metabolite_Notdetected,105,Metabolite_Notdetected,97.9,70.9,0.0497,0.0608,56,11.4,14,CC(C)=CCC/C(C)=C/CC/C(C)=C/CC/C=C(\C)CC/C=C(\C)CCC(=O)OCC(=O)NCc1ccc(O)c(O)c1,78.4,40,

SMILES,"remaining at 2 h, 50 µM [1] [%]",Drug metabolism [4],"remaining at 2 h, 50 µM [5] [%]",Drug metabolism [6],Drug metabolism [7],"remaining at 20 min, 100 µM [8] [%]",Drug metabolism [9],"remaining at 4 h, 25 µM [10] [%]","remaining at 1 h, 50 µM [14] [%]",K (Cocaine esterase [16]) [min⁻¹],K (Liver carboxylesterase 1 [17]) [min⁻¹],microsomal CLint at 50 µM [18] [µL/min/mg],half-life at 50 µM [19] [min],half-life at 50 µM (Cocaine esterase (CE2) [22]) [min],Activity [11] [%],EC50 [15] [nM],further results
CCCCCCCCCCCC(=O)OCC(=O)NCc1ccc(O)c(OC)c1,19.5,Metabolite_Notdetected,22.2,Metabolite_Notdetected,Metabolite_Notdetected,89.6,Metabolite_Notdetected,84.5,0,,,,,,65.1,370,half-life at 50 µM (Cocaine esterase (CE2) [2]): 18.6 min; K (Cocaine esterase [3]): 0.0376 min⁻¹; K (Liver carboxylesterase 1 [12]): 0.0465 min⁻¹; half-life at 50 µM [13]: 14.9 min
